Experimental data as given in ChEMBL document CHEMBL4699441, “Identification and Preclinical Evaluation of the Bicyclic Pyrimidine γ-Secretase Modulator BMS-932481” (ACS Med Chem Lett, 2019).

Tests used:
[1] = Hemodynamic activity in unconscious telemeterized rabbit assessed as increase in blood pressure at >= 10 mg/kg; assay type: ADME, organism-based, Oryctolagus cuniculus; settings: in vivo
[2] = Half life in Sprague-Dawley rat at 2 mg/kg, iv measured up to 24 hrs by LC-MS/MS analysis; assay type: ADME, organism-based; settings: in vivo
Procedure, shortened: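 Sprague-Dawley rats, 2 mg/kg by 5 min iv infusion in 9:1 PEG:EtOH, n=5.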

Cytochrome P450 2C9 = Cytochrome P450 2C9 (Homo sapiens, UniProt P11712); test: Inhibition of CYP2C9 in human liver microsomes; assay type: ADME
Cytochrome P450 2C9, sequence (P11712 whole entry): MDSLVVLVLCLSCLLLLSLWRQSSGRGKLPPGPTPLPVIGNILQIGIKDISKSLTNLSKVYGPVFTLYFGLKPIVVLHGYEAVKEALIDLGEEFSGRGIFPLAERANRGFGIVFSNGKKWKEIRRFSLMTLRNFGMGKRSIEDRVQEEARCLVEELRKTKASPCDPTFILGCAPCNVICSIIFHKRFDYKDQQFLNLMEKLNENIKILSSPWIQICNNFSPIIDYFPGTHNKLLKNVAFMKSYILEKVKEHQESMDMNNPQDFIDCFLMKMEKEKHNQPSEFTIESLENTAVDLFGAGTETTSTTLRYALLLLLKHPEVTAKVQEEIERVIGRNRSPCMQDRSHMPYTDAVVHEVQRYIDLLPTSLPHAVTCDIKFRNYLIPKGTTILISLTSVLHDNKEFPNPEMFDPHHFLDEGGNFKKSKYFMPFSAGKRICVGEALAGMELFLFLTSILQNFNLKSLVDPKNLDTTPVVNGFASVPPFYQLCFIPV

Cytochrome P450 1A2 = biological target: T1, Cytochrome P450 1A2 (Homo sapiens, UniProt P05177); test: Inhibition of CYP1A2 in human liver microsomes; assay type: ADME
T1 sequence (P05177 whole entry): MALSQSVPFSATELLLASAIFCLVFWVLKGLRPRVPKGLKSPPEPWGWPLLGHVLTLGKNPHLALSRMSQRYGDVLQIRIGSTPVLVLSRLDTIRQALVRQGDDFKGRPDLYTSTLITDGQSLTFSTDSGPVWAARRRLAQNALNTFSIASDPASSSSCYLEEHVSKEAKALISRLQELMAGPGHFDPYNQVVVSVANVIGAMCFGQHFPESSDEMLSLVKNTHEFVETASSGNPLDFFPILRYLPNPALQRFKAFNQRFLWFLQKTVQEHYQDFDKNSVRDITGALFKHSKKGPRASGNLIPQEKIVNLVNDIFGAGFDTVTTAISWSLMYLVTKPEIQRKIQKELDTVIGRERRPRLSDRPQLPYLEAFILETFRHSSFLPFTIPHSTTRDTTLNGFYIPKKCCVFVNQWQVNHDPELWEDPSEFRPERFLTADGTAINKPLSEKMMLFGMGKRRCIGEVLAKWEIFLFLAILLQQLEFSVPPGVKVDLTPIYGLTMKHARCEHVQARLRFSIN

[3] = Toxicity in Beagle dog assessed as hyperbilirubinemia at 150 mg/kg, po administered for 1 month; assay type: organism-based, Canis lupus familiaris; settings: in vivo, 730 h, time 1 months
Procedure, shortened: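 One-month oral toxicity study in dogs; high dose 150 mg/kg; bilirubin assessed.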

[4] = biological target: T2, Nuclear receptor subfamily 1 group I member 2 (Homo sapiens, UniProt O75469); test: Transactivation of PXR (unknown origin) assessed as CYP450 induction; assay type: ADME
T2 sequence (O75469 whole entry): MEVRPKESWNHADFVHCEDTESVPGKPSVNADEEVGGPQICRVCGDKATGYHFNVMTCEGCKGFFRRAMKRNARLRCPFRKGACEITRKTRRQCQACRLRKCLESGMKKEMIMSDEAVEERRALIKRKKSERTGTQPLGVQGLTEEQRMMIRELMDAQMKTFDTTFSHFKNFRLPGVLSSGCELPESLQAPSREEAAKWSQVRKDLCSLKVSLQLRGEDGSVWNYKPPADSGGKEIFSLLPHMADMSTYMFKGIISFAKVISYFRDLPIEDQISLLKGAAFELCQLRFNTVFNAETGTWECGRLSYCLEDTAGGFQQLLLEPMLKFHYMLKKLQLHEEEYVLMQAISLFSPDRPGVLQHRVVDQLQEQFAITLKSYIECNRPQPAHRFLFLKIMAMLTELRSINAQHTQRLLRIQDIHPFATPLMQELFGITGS

[5] = Metabolic stability in cynomolgus monkey assessed as half life incubated for 24 hrs by LC-MS/MS analysis; assay type: ADME, Macaca fascicularis
Cytochrome P450 2D6 = Cytochrome P450 2D6 (Homo sapiens, UniProt P10635); test: Inhibition of CYP2D6 in human liver microsomes; assay type: ADME
Cytochrome P450 2D6, sequence (P10635 whole entry): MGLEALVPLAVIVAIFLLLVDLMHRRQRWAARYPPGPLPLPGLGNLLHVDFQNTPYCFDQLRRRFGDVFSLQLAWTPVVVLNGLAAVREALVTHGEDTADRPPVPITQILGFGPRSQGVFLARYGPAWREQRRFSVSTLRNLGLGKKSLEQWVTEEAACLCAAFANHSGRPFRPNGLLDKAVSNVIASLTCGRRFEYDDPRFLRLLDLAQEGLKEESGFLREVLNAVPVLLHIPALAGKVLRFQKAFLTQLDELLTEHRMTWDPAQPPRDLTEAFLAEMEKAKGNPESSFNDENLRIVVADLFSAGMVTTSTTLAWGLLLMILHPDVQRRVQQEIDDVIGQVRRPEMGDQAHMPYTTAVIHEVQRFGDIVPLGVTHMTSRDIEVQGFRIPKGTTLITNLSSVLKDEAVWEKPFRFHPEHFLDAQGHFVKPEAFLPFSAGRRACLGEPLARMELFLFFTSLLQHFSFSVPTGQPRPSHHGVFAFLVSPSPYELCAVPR

Brain = test: Antialzheimer activity in rat brain assessed as reduction in amyloid beta (1 to 42) AUC at 10 mg/kg measured after 24 hrs relative to control; assay type: functional; design: scale not given: the % may be the effect or the level left
Procedure, shortened: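 Rats dosed orally; brain Aβ1-42 followed over 24 h, and the reduction in brain Aβ1-42 AUC integrated over 0–24 h was fitted to an indirect response PK/PD model.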

[6] = Fraction unbound in Beagle dog plasma measured after 24 hrs by LC-MS/MS analysis; assay type: ADME, cell-free, Canis lupus familiaris
[7] = Cardiotoxicity in unconscious telemeterized rabbit assessed as increase in QTcv time at 3 mg/kg; assay type: toxicity, organism-based, Oryctolagus cuniculus; settings: in vivo
[8] = Cardiotoxicity in unconscious telemeterized rabbit assessed as change in QTcf time at 3 mg/kg; assay type: toxicity, organism-based, Oryctolagus cuniculus; settings: in vivo
Cytochrome P450 2C8 = biological target: T3, Cytochrome P450 2C8 (Homo sapiens, UniProt P10632); test: Inhibition of CYP2C8 in human liver microsomes; assay type: ADME
T3 sequence (P10632 whole entry): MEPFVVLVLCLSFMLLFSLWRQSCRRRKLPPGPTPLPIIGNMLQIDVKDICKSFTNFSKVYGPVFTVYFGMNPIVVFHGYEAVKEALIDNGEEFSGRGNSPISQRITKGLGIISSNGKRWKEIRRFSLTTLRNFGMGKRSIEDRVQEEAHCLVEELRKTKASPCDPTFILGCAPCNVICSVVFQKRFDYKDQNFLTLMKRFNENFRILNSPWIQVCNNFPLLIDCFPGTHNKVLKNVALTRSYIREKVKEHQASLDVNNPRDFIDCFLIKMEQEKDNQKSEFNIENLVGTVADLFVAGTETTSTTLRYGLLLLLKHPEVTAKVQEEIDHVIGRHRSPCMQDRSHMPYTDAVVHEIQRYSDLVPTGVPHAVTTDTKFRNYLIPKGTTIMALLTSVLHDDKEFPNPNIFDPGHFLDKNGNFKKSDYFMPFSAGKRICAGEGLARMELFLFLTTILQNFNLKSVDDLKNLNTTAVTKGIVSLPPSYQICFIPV

[9] = Volume of steady state distribution in cynomolgus monkey at 1 mg/kg, iv measured up to 24 hrs by LC-MS/MS analysis; assay type: ADME, organism-based, Macaca fascicularis; settings: in vivo
Procedure, shortened: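 Male Beagle dog or male cynomolgus monkey; 1 mg/kg as 5 min iv infusion in 9:1 PEG:EtOH; n = 3; volume of distribution at steady state.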

[10] = Inhibition of amyloid beta (1 to 42) secretion in human H4 cells overexpressing APP incubated for overnight by HTRF analysis; assay type: functional, cell-based
[11] = Cardiotoxicity in unconscious telemeterized rabbit assessed as increase in QTcv time at 10 mg/kg; assay type: toxicity, organism-based, Oryctolagus cuniculus; settings: in vivo

Question: For CNc1nc(Nc2ccc(-n3cnc(C)n3)c(OC)c2)nc2c1CC[C@H]2c1ccc(F)cc1, which Activity [1] is on record?
Answer: Non-Toxic

Question: And the t1/2 [2]?
Answer: 2.7 h

Question: And the IC50 (Cytochrome P450 2C9)?
Answer: 7.4 µM

Question: And the IC50 (Cytochrome P450 1A2)?
Answer: > 40 µM

Question: What about the Activity [3] of the same compound?
Answer: Toxic

Question: What about the EC50 [4] of the same compound?
Answer: > 2.7 µM

Question: What about the t1/2 [5] of the same compound?
Answer: 0.183 h

Question: And the IC50 (Cytochrome P450 2D6)?
Answer: 18 µM

Question: What about the Activity (Brain) of the same compound?
Answer: 66%

Question: And the Fu [6]?
Answer: 0.8%

Question: What about the Time [7] of the same compound?
Answer: 4 ms

Question: What about the Activity [8] of the same compound?
Answer: Non-Toxic

Question: And the IC50 (Cytochrome P450 2C8)?
Answer: 4.5 µM

Question: And the Vdss [9]?
Answer: 5.4 L/kg

Question: What about the IC50 [10] of the same compound?
Answer: 0.0066 µM

Question: What about the Time [11] of the same compound?
Answer: 10 ms
